Source: EPA's CvTdb concentration-time database

Assays:
human = test: concentration in expired air after dosing; settings: dosed: methyl tert-butyl ether, 15 mg, oral, male
Summary of the method: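 Points were largely digitised from plot screenshots with WebPlotDigitizer or otherwise copied from tables, and they remain in the units each source reported. They come from published in vivo toxicokinetic studies and two structured collections. Sampling and analytical methods follow each source and were often not reported.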

Rat [1] = test: concentration in brain after dosing; settings: 3 h; dosed: Potassium Perfluorobutane Sulfonate; 20 mg/kg; oral; Male; Harlan Sprague Dawley
Rat [2] = test: concentration in plasma after dosing; settings: dosed: Potassium Perfluorobutane Sulfonate, 4 mg/kg, iv, Male, F344
Rat [3] = test: concentration in kidney after dosing; settings: 3 h; dosed: Potassium Perfluorobutane Sulfonate; 20 mg/kg; oral; Female; Harlan Sprague Dawley
Rat [4] = test: concentration in kidney after dosing; settings: 3 h; dosed: Potassium Perfluorobutane Sulfonate; 20 mg/kg; oral; Female; Harlan Sprague Dawley; remark: listed apart in the source
Rat [5] = test: concentration in liver after dosing; settings: 6 h; dosed: Potassium Perfluorobutane Sulfonate; 20 mg/kg; oral; Male; Harlan Sprague Dawley
Rat [6] = test: concentration in plasma after dosing; settings: dosed: Potassium Perfluorobutane Sulfonate, 4 mg/kg, iv, Male, F344; remark: listed apart in the source
Rat [7] = test: concentration in plasma after dosing; settings: 1.5 h; dosed: Potassium Perfluorobutane Sulfonate; 20 mg/kg; oral; Male; Harlan Sprague Dawley
Rat [8] = test: concentration in liver after dosing; settings: 6 h; dosed: Potassium Perfluorobutane Sulfonate; 20 mg/kg; oral; Female; Harlan Sprague Dawley
Rat [9] = test: concentration in plasma after dosing; settings: dosed: 678-39-7, 40 mg/kg, iv, Female, Harlan Sprague-Dawley
Rat [10] = test: concentration in kidney after dosing; settings: 24 h; dosed: Perfluorooctanoic acid; 80 mg/kg; oral; Female; Harlan Sprague Dawley
Rat [11] = test: concentration in liver after dosing; settings: 0.5 h; dosed: Fluorotelomer alcohol 8+2; 80 mg/kg; oral; Female; Harlan Sprague Dawley
Rat [12] = test: concentration in kidney after dosing; settings: 12 h; dosed: Fluorotelomer alcohol 8+2; 80 mg/kg; oral; Female; Harlan Sprague Dawley
Rat [13] = test: concentration in liver after dosing; settings: 192 h; dosed: Perfluorooctanoic acid; 12 mg/kg; oral; Male; Harlan Sprague Dawley
Rat [14] = test: concentration in liver after dosing; settings: 12 h; dosed: Fluorotelomer alcohol 8+2; 24 mg/kg; oral; Male; Harlan Sprague Dawley
Rat [15] = test: concentration in liver after dosing; settings: 6 h; dosed: Fluorotelomer alcohol 8+2; 80 mg/kg; oral; Female; Harlan Sprague Dawley
Rat [16] = test: concentration in liver after dosing; settings: 12 h; dosed: Perfluorooctanoic acid; 80 mg/kg; oral; Female; Harlan Sprague Dawley
Rat [17] = test: concentration in plasma after dosing; settings: 0.25 h; dosed: 678-39-7; 12 mg/kg; iv; Male; F344
Mouse [18] = test: concentration in plasma after dosing; settings: 2 h; dosed: 2-Hydroxy-4-methoxybenzophenone; 250 mg/kg; oral; Male; B6C3F1
Mouse [19] = test: concentration in plasma after dosing; settings: 0.25 h; dosed: 2-Hydroxy-4-methoxybenzophenone; 50 mg/kg; iv; Female; B6C3F1
Mouse [20] = test: concentration in plasma after dosing; settings: 0.25 h; dosed: 2-Hydroxy-4-methoxybenzophenone; 500 mg/kg; oral; Male; B6C3F1
Rat [21] = test: concentration in plasma after dosing; settings: dosed: 2-Hydroxy-4-methoxybenzophenone, 250 mg/kg, oral, Male, F344
Rat [22] = test: concentration in plasma after dosing; settings: dosed: 2-Hydroxy-4-methoxybenzophenone, 8 mg/kg, iv, Female, F344
Mouse [23] = test: concentration in plasma after dosing; settings: 3 h; dosed: 2-Hydroxy-4-methoxybenzophenone; 250 mg/kg; oral; Female; B6C3F1
Mouse [24] = test: concentration in plasma after dosing; settings: 0.25 h; dosed: 2-Hydroxy-4-methoxybenzophenone; 500 mg/kg; oral; Female; B6C3F1
Mouse [25] = test: concentration in plasma after dosing; settings: 10 min; dosed: 2-Hydroxy-4-methoxybenzophenone; 250 mg/kg; oral; Male; B6C3F1
Rat [26] = test: concentration in plasma after dosing; settings: dosed: 2-Hydroxy-4-methoxybenzophenone, 100 mg/kg, oral, Female, F344
Mouse [27] = test: concentration in plasma after dosing; settings: 10 min; dosed: 2-Hydroxy-4-methoxybenzophenone; 50 mg/kg; iv; Male; B6C3F1
Mouse [28] = test: concentration in plasma after dosing; settings: 0.25 h; dosed: 2-Hydroxy-4-methoxybenzophenone; 250 mg/kg; oral; Male; B6C3F1
Rat [29] = test: concentration in plasma after dosing; settings: 0.5 h; dosed: Nitrite; 80 mg/kg; oral; Female; F344
Rat [30] = test: concentration in plasma after dosing; settings: 0.5 h; dosed: Nitrite; 40 mg/kg; oral; Male; F344
Rat [31] = test: concentration in plasma after dosing; settings: 10 min; dosed: Nitrite; 40 mg/kg; oral; Male; F344
Rat [32] = test: concentration in plasma after dosing; settings: 5 min; dosed: Nitrite; 40 mg/kg; oral; Female; Harlan Sprague-Dawley

CC(C)(C)O [tert-butyl alcohol]
human
Settings	concentration in expired air [nM]
0.163 h	1.334
0.3286 h	2.062
0.5019 h	2.062
0.6649 h	2.197
0.8305 h	1.982
0.9909 h	1.774
1.501 h	1.665
1.995 h	1.562
2.994 h	1.49
3.99 h	1.323
4.991 h	1.366
5.99 h	1.242

O=S(=O)([O-])C(F)(F)C(F)(F)C(F)(F)C(F)(F)F.[K+] [Potassium Perfluorobutane Sulfonate]
Settings	concentration in brain [ng/g]	concentration in kidney [ng/g]	concentration in liver [ng/g]	concentration in plasma [ng/mL]
Rat [1]	552	–	–	–
Rat [3]	–	10500	–	–
Rat [4]	–	18600	–	–
Rat [5]	–	–	43800	–
Rat [7]	–	–	–	58500
Rat [8]	–	–	2620	–

concentration in plasma [ng/mL]
Settings	Rat [2]	Rat [6]
3 h	476	10200
5 min	29200	29400

O=C(O)C(F)(F)C(F)(F)C(F)(F)C(F)(F)C(F)(F)C(F)(F)C(F)(F)F [Perfluorooctanoic acid]
Rat [9]
Settings	concentration in plasma [ng/mL]
0.75 h	1830
12 h	528

Settings	concentration in kidney [ng/g]	concentration in liver [ng/g]	concentration in plasma [ng/mL]
Rat [10]	14000	–	–
Rat [11]	–	579	–
Rat [12]	711	–	–
Rat [13]	–	46900	–
Rat [14]	–	1700	–
Rat [15]	–	1430	–
Rat [16]	–	64300	–
Rat [17]	–	–	176

COc1ccc(C(=O)c2ccccc2)c(O)c1 [2-Hydroxy-4-methoxybenzophenone]
Settings	concentration in plasma [ng/mL]
Mouse [18]	55.1
Mouse [19]	4680
Mouse [20]	468
Mouse [23]	36.8
Mouse [24]	411
Mouse [25]	93.1
Mouse [27]	11900
Mouse [28]	231

Settings	concentration in plasma [ng/mL]
Rat [21], 3 h	71.3
Rat [21], 10 min	35.9
Rat [22], 2 h	78.6
Rat [22], 10 min	3030
Rat [26], 0.25 h	100
Rat [26], 4 h	16.3

O=N[O-] [Nitrite]
Settings	concentration in plasma [ng/mL]
Rat [29]	8900
Rat [30]	1900
Rat [31]	2600
Rat [32]	4100
